# “And” between values parts separate entries of the source, which are not always exact repeats. Equal values may be shown once.
# Tested on: U2OS
# Test: Multiplex assay against U2OS
# Format: toxicity, cell-based
# Settings: human, number of replicates 2
# Procedure, shortened: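 On a CQ1 microscope at 37°C and 5% CO2, live cells were imaged after compound addition. They had been stained at seeding with Hoechst33342, BioTracker Green Microtubule Cytoskeleton Dye, MitoTracker Red and Annexin V Alexa Fluor 680. CellPathfinder machine-learning gating assigned cells to Hoechst high-intensity objects or normal cells, normal cells to healthy, pyknosed or fragmented nuclei, and pyknosed cells to mitotic or apoptotic. Tubulin, mitochondrial-mass and membrane-permeability phenotypes are per cents of healthy-nucleus cells.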
# [1] = 12 h, 1 µM, compound concentration 1 uM
# [2] = 12 h, 10 µM, compound concentration 10 uM
# [3] = 24 h, 1 µM, compound concentration 1 uM
# [4] = 24 h, 10 µM, compound concentration 10 uM
# [5] = 48 h, 1 µM, compound concentration 1 uM
# [6] = 48 h, 10 µM, compound concentration 10 uM
smiles,measurement,setting,value
COc1ccc(CC[C@@H](OC(=O)[C@@H]2CCCCN2C(=O)[C@H](c2cc(OC)c(OC)c(OC)c2)C2CCCCC2)c2cccc(OCCN3CCOCC3)c2)cc1OC,Population Apoptotic (%),[1],66% and 51%
same,Population Fragmented Nuclei (%),[1],10% and 3%
same,Population Healthy Nuclei (%),[1],64% and 82%
same,Population Hoechst High Intensity Objects (%),[1],0%
same,Population Membrane Permeable-Phenotype (%),[1],33% and 21%
same,Population Mitochondria Different-Phenotype (%),[1],16% and 37%
same,Population Mitotic Cells (%),[1],33% and 48%
same,Population Normal (%),[1],100% and 99%
same,Population Pyknosed Nuclei (%),[1],24% and 13%
same,Population Tubulin-Different-Phenotype (%),[1],45% and 43%
same,Population Apoptotic (%),[2],100% and 70%
same,Population Healthy Nuclei (%),[2],56% and 81%
same,Population Hoechst High Intensity Objects (%),[2],2% and 0%
same,Population Membrane Permeable-Phenotype (%),[2],82% and 57%
same,Population Mitochondria Different-Phenotype (%),[2],47% and 40%
same,Population Normal (%),[2],97% and 99%
same,Population Pyknosed Nuclei (%),[2],14%
same,Population Tubulin-Different-Phenotype (%),[2],100% and 98%
same,Population Apoptotic (%),[3],60% and 75%
same,Population Fragmented Nuclei (%),[3],11% and 3%
same,Population Healthy Nuclei (%),[3],65% and 77%
same,Population Hoechst High Intensity Objects (%),[3],0%
same,Population Membrane Permeable-Phenotype (%),[3],21% and 18%
same,Population Mitotic Cells (%),[3],40% and 24%
same,Population Normal (%),[3],100%
same,Population Pyknosed Nuclei (%),[3],23% and 18%
same,Population Tubulin-Different-Phenotype (%),[3],28% and 35%
same,Population Apoptotic (%),[4],73% and 96%
same,Population Fragmented Nuclei (%),[4],22% and 9%
same,Population Healthy Nuclei (%),[4],43% and 67%
same,Population Hoechst High Intensity Objects (%),[4],0%
same,Population Membrane Permeable-Phenotype (%),[4],89% and 86%
same,Population Mitochondria Different-Phenotype (%),[4],42% and 39%
same,Population Normal (%),[4],100% and 99%
same,Population Pyknosed Nuclei (%),[4],34% and 23%
same,Population Tubulin-Different-Phenotype (%),[4],100% and 99%
same,Population Apoptotic (%),[5],57% and 87%
same,Population Fragmented Nuclei (%),[5],10% and 3%
same,Population Healthy Nuclei (%),[5],55% and 75%
same,Population Hoechst High Intensity Objects (%),[5],0%
same,Population Membrane Permeable-Phenotype (%),[5],9% and 12%
same,Population Mitochondria Different-Phenotype (%),[5],15% and 37%
same,Population Normal (%),[5],100% and 99%
same,Population Pyknosed Nuclei (%),[5],35% and 21%
same,Population Tubulin-Different-Phenotype (%),[5],24% and 37%
same,Population Apoptotic (%),[6],96% and 91%
same,Population Fragmented Nuclei (%),[6],22% and 10%
same,Population Healthy Nuclei (%),[6],25% and 51%
same,Population Hoechst High Intensity Objects (%),[6],4% and 1%
same,Population Membrane Permeable-Phenotype (%),[6],91%
same,Population Mitochondria Different-Phenotype (%),[6],33% and 42%
same,Population Mitotic Cells (%),[6],4% and 8%
same,Population Normal (%),[6],96% and 98%
same,Population Pyknosed Nuclei (%),[6],52% and 37%
same,Population Tubulin-Different-Phenotype (%),[6],100%

# Source: ChEMBL document CHEMBL5303300, “EUbOPEN Chemogenomics Library - Multiplex” (2023)
